Measured values reported in ChEMBL document CHEMBL4261642, “Design, synthesis, and ex vivo evaluation of a selective inhibitor for retinaldehyde dehydrogenase enzymes” (Bioorg Med Chem, 2018).

Assays:
[1] = target: T1, Retinal dehydrogenase 2 (Gallus gallus) (UniProt O93344); assay: Inhibition of chick RALDH2 expressed in doxycycline-inducible HEK293 cells assessed as inhibition of ATRA synthesis at 0.5 uM after 24 hrs in presence of […]
T1 sequence (whole entry): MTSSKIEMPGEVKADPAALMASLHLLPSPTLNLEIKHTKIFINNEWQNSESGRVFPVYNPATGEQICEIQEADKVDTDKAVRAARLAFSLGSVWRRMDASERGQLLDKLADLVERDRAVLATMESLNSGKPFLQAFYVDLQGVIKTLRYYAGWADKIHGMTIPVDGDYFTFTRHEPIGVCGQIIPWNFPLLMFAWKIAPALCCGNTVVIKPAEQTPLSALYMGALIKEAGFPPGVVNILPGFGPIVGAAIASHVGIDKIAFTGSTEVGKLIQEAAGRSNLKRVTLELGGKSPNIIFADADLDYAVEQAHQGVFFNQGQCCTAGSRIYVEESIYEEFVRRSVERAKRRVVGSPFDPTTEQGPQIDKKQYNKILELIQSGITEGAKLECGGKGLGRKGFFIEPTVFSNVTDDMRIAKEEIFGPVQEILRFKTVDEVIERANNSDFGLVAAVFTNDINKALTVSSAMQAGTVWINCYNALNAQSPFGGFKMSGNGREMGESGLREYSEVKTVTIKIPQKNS

Gallus gallus [2] = organism: Gallus gallus; assay: (§1) Inhibition of N-terminal His6-tagged recombinant chick RALDH3 expressed in Escherichia coli BL21(DE3) cells at 500 nM using RAL as substrate assessed as Km preincubated for 20 mins followed by substrate addition and measured after 30 mins in presence of NADH by fluorescence assay (reference value: 84.45 +/- 30.99 microM)
Retinal dehydrogenase 2 = target: T2, Retinal dehydrogenase 2 (Gallus gallus, UniProt O93344); assay: Inhibition of N-terminal His6-tagged recombinant chick RALDH2 expressed in Escherichia coli BL21(DE3) cells using RAL as substrate measured after 30 mins in presence of NADH by Morrison's plot analysis
T2 sequence (O93344 whole entry): T1 sequence (whole entry)
Method in brief: (§2)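 Ki obtained by fitting the Morrison tight-binding equation to the 20-min pre-incubation retinaldehyde/NADH fluorescence inhibition data. Inputs were enzyme concentration (RALDH1 0.358, RALDH2 0.091, RALDH3 0.355, hRALDH2 0.176 μM), substrate concentration and Km. Triplicates from 3–5 independent experiments.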

[3] = target: T3, Aldehyde dehydrogenase, mitochondrial (Homo sapiens, UniProt P05091); assay: Inhibition of N-terminal His6-tagged recombinant human mitochondrial ALDH2 using propionaldehyde as substrate measured after 30 mins in presence of NADH by Morrison's plot analysis
T3 sequence (P05091 whole entry): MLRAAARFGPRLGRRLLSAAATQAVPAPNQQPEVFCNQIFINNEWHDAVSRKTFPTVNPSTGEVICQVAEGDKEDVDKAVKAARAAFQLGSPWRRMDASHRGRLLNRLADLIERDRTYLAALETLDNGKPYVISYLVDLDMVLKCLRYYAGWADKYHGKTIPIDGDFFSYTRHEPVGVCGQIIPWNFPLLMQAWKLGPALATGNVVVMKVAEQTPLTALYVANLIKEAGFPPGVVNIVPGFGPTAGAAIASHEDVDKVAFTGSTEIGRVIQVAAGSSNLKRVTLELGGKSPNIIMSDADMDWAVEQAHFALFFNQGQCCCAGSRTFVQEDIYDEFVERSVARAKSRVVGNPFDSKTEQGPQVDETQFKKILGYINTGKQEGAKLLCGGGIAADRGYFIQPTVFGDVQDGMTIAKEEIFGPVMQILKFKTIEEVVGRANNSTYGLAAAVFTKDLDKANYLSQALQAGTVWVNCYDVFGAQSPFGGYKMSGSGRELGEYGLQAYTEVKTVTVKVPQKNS

[4] = target: T1, Retinal dehydrogenase 2 (Gallus gallus); assay: (§3) Inhibition of N-terminal His6-tagged recombinant chick RALDH2 expressed in Escherichia coli BL21(DE3) cells at 250 nM using RAL as substrate assessed as remaining activity preincubated for 5 mins followed by all-trans-retinaldehyde and substrate addition measured after 30 mins in presence of NAD+ by fluorescence assay
Method in brief: (§4)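 Chick RALDH2 (91 nM) pre-incubated with 250 nM inhibitor for 0–80 min at 37°C, alone or with 250 μM retinaldehyde or 250 μM NAD+. Reaction then started with the missing substrate and/or cofactor (250 μM retinaldehyde, 4 mM NAD), 30 min at 37°C. Fluorimetric NADH; % activity remaining. Triplicates.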

[5] = target: T1, Retinal dehydrogenase 2 (Gallus gallus); assay: as §3, with “for 20” for “for 5”
Method in brief: as §4

[6] = target: T1, Retinal dehydrogenase 2 (Gallus gallus); assay: Inhibition of N-terminal His6-tagged recombinant chick RALDH2 expressed in Escherichia coli BL21(DE3) cells up to 500 nM using RAL as substrate assessed as Kinact/Ki ratio preincubated up to 40 mins followed by substrate addition and measured after 30 mins in presence of NADH by fluorescence assay
Method in brief: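 Chick RALDH2 pre-incubated 10, 20 and 40 min with 0–500 nM inhibitor, then assayed with retinaldehyde/NAD+ by fluorimetric NADH. kobs taken from linear regression of log % activity remaining versus pre-incubation time. KI and kinact obtained by nonlinear regression of kobs versus inhibitor concentration.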

Gallus gallus [7] = organism: Gallus gallus; assay: as §1, with “Vmax” for “Km”, “107.3” for “84.45”, “15.97 pmol/microM/min)” for “30.99 microM)”
[8] = target: T1, Retinal dehydrogenase 2 (Gallus gallus); assay: Inhibition of chick RALDH2 expressed in doxycycline-inducible HEK293 cells assessed as inhibition of ATRA synthesis at 0.05 uM after 24 hrs in presence of […]; type: cell-based
[9] = target: T4, Aldehyde dehydrogenase 1A1 (Gallus gallus, UniProt P27463); assay: Inhibition of N-terminal His6-tagged recombinant chick RALDH1 expressed in Escherichia coli BL21(DE3) cells using RAL as substrate measured after 30 mins in presence of NADH by Morrison's plot analysis
T4 sequence (P27463 whole entry): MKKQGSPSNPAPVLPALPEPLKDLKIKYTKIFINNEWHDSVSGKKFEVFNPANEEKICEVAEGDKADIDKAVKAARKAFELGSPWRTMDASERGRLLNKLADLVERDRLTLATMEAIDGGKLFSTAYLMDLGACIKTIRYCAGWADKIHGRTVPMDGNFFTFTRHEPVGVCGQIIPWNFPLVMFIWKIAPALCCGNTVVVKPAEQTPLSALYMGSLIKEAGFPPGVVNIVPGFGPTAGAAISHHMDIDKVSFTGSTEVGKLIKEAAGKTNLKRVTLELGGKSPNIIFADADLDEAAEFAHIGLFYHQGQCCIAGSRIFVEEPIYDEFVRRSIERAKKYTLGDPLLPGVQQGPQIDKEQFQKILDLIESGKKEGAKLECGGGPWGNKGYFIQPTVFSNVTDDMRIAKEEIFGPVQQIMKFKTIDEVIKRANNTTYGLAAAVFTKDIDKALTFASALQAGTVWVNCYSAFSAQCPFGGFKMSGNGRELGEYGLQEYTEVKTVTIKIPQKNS
Method in brief: as §2

Gallus gallus [10] = organism: Gallus gallus; assay: as §1, with “100” for “500”, “Vmax” for “Km”, “107.3” for “84.45”, “15.97 pmol/microM/min)” for “30.99 microM)”

With `CC1=C(/C=C/C(C)=C/C=C/C(C)=C/C(=O)C(Cl)Cl)C(C)(C)CCC1` as the compound, how does the inhibition [1] read?
Its inhibition is 47%.

And the Km (Gallus gallus [2])?
The Km was 26.9 µM.

What about the Ki (Retinal dehydrogenase 2) of the same compound?
The Ki was 5.1 nM.

And the Ki [3]?
The Ki was “Not Active”.

And the Activity [4]?
Its Activity is 39.2%.

What about the Activity [5] of the same compound?
The Activity was 27.8%.

And the Ratio [6]?
Its Ratio is 124000 M⁻¹ min⁻¹.

And the Vmax (Gallus gallus [7])?
Its Vmax is 21.6 pmol/µM/min.

What about the inhibition [8] of the same compound?
The inhibition was 42%.

And the Ki [9]?
The Ki was 194 nM.

And the Vmax (Gallus gallus [10])?
Its Vmax is 68.4 pmol/µM/min.
